Assay results taken from ChEMBL document CHEMBL1275521, “Fluoroquinolone enhances the mutation frequency for meropenem-selected carbapenem resistance in Pseudomonas aeruginosa, but use of the high-potency drug doripenem inhibits mutant formation” (2008).
In brackets after ≈: the same amount, converted by molar mass.

Tested on: Pseudomonas aeruginosa
Assay: Antimicrobial activity against Pseudomonas aeruginosa PAO1 KTL1 harboring oprD, mexAB-oprM gene after 18 hrs by agar dilution method
Type: functional
Details: PAO1 KTL1, 18 h

In order of rising MIC:
1. C[C@@H](O)[C@H]1C(=O)N2C(C(=O)O)=C(S[C@@H]3CN[C@H](C(=O)N(C)C)C3)[C@H](C)[C@H]12 [MEROPENEM]  6.3 µg/mL (≈ 16.4 µM)
2. C[C@@H](O)[C@H]1C(=O)N2C(C(=O)O)=C(SCCNC=N)C[C@H]12 [IMIPENEM ANHYDROUS]  12.5 µg/mL (≈ 41.8 µM)

Tested on: Pseudomonas aeruginosa
Assay: Antimicrobial activity against Pseudomonas aeruginosa GP4KT11 harboring oprD gene after 18 hrs by agar dilution method
Details: GP4KT11, 18 h

In order of rising MIC:
1. C[C@@H](O)[C@H]1C(=O)N2C(C(=O)O)=C(S[C@@H]3CN[C@H](C(=O)N(C)C)C3)[C@H](C)[C@H]12 [MEROPENEM]  3.1 µg/mL (≈ 8.08 µM)
2. C[C@@H](O)[C@H]1C(=O)N2C(C(=O)O)=C(SCCNC=N)C[C@H]12 [IMIPENEM ANHYDROUS]  12.5 µg/mL (≈ 41.8 µM)

Tested on: Pseudomonas aeruginosa
Assay: Antimicrobial activity against wild-type Pseudomonas aeruginosa GP62 after 18 hrs by agar dilution method
Type: functional
Details: GP62, 18 h
Outline: (§1)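 MICs by agar dilution following CLSI guidelines; plates incubated 18 h at 37°C.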

In order of rising MIC:
1. C[C@@H](O)[C@H]1C(=O)N2C(C(=O)O)=C(S[C@@H]3CN[C@H](C(=O)N(C)C)C3)[C@H](C)[C@H]12 [MEROPENEM]  0.2 µg/mL (≈ 0.522 µM)
2. C[C@@H](O)[C@H]1C(=O)N2C(C(=O)O)=C(SCCNC=N)C[C@H]12 [IMIPENEM ANHYDROUS]  0.8 µg/mL (≈ 2.67 µM)

Tested on: Pseudomonas aeruginosa
Assay: Antimicrobial activity against Pseudomonas aeruginosa GP4KT111 harboring oprD,mexAB-oprM gene after 18 hrs by agar dilution method
Type: functional
Details: GP4KT111, 18 h

In order of rising MIC:
1. C[C@@H](O)[C@H]1C(=O)N2C(C(=O)O)=C(SCCNC=N)C[C@H]12 [IMIPENEM ANHYDROUS]  12.5 µg/mL (≈ 41.8 µM)
2. C[C@@H](O)[C@H]1C(=O)N2C(C(=O)O)=C(S[C@@H]3CN[C@H](C(=O)N(C)C)C3)[C@H](C)[C@H]12 [MEROPENEM]  12.5 µg/mL (≈ 32.6 µM)

Tested on: Pseudomonas aeruginosa
Assay: Antimicrobial activity against Pseudomonas aeruginosa PAO1 IPM46 harboring oprD gene after 18 hrs by agar dilution method
Type: functional
Details: PAO1 IPM46, 18 h

In order of rising MIC:
1. C[C@@H](O)[C@H]1C(=O)N2C(C(=O)O)=C(S[C@@H]3CN[C@H](C(=O)N(C)C)C3)[C@H](C)[C@H]12 [MEROPENEM]  1.6 µg/mL (≈ 4.17 µM)
2. C[C@@H](O)[C@H]1C(=O)N2C(C(=O)O)=C(SCCNC=N)C[C@H]12 [IMIPENEM ANHYDROUS]  12.5 µg/mL (≈ 41.8 µM)

Tested on: Pseudomonas aeruginosa
Assay: Antimicrobial activity against wild-type Pseudomonas aeruginosa GP37 after 18 hrs by agar dilution method
Type: functional
Details: GP37, 18 h
Outline: as §1

In order of rising MIC:
1. C[C@@H](O)[C@H]1C(=O)N2C(C(=O)O)=C(S[C@@H]3CN[C@H](C(=O)N(C)C)C3)[C@H](C)[C@H]12 [MEROPENEM]  0.2 µg/mL (≈ 0.522 µM)
2. C[C@@H](O)[C@H]1C(=O)N2C(C(=O)O)=C(SCCNC=N)C[C@H]12 [IMIPENEM ANHYDROUS]  0.8 µg/mL (≈ 2.67 µM)

Tested on: Pseudomonas aeruginosa
Assay: Antimicrobial activity against Pseudomonas aeruginosa GP61KT51 harboring oprD,mexAB-oprM gene after 18 hrs by agar dilution method
Type: functional
Details: GP61KT51, 18 h

In order of rising MIC:
1. C[C@@H](O)[C@H]1C(=O)N2C(C(=O)O)=C(SCCNC=N)C[C@H]12 [IMIPENEM ANHYDROUS]  6.3 µg/mL (≈ 21 µM)
2. C[C@@H](O)[C@H]1C(=O)N2C(C(=O)O)=C(S[C@@H]3CN[C@H](C(=O)N(C)C)C3)[C@H](C)[C@H]12 [MEROPENEM]  6.3 µg/mL (≈ 16.4 µM)

Tested on: Pseudomonas aeruginosa
Assay: Antimicrobial activity against wild-type Pseudomonas aeruginosa GP20 after 18 hrs by agar dilution method
Type: functional
Details: GP20, 18 h
Outline: as §1

In order of rising MIC:
1. C[C@@H](O)[C@H]1C(=O)N2C(C(=O)O)=C(S[C@@H]3CN[C@H](C(=O)N(C)C)C3)[C@H](C)[C@H]12 [MEROPENEM]  0.2 µg/mL (≈ 0.522 µM)
2. C[C@@H](O)[C@H]1C(=O)N2C(C(=O)O)=C(SCCNC=N)C[C@H]12 [IMIPENEM ANHYDROUS]  0.8 µg/mL (≈ 2.67 µM)

Tested on: Pseudomonas aeruginosa
Assay: Antimicrobial activity against Pseudomonas aeruginosa PAO1 SO20 harboring mexAB-oprM gene after 18 hrs by agar dilution method
Type: functional
Details: PAO1 SO20, 18 h

In order of rising MIC:
1. C[C@@H](O)[C@H]1C(=O)N2C(C(=O)O)=C(SCCNC=N)C[C@H]12 [IMIPENEM ANHYDROUS]  0.8 µg/mL (≈ 2.67 µM)
2. C[C@@H](O)[C@H]1C(=O)N2C(C(=O)O)=C(S[C@@H]3CN[C@H](C(=O)N(C)C)C3)[C@H](C)[C@H]12 [MEROPENEM]  1.6 µg/mL (≈ 4.17 µM)

Tested on: Pseudomonas aeruginosa
Assay: Antimicrobial activity against Pseudomonas aeruginosa PAO1 after 18 hrs by agar dilution method
Type: functional
Details: PAO1, 18 h
Outline: as §1

In order of falling MIC:
1. C[C@@H](O)[C@H]1C(=O)N2C(C(=O)O)=C(SCCNC=N)C[C@H]12 [IMIPENEM ANHYDROUS]  0.8 µg/mL (≈ 2.67 µM)
2. C[C@@H](O)[C@H]1C(=O)N2C(C(=O)O)=C(S[C@@H]3CN[C@H](C(=O)N(C)C)C3)[C@H](C)[C@H]12 [MEROPENEM]  0.2 µg/mL (≈ 0.522 µM)

Tested on: Pseudomonas aeruginosa
Assay: Antimicrobial activity against wild-type Pseudomonas aeruginosa GP61 after 18 hrs by agar dilution method
Type: functional
Details: GP61, 18 h
Outline: as §1

In order of falling MIC:
1. C[C@@H](O)[C@H]1C(=O)N2C(C(=O)O)=C(SCCNC=N)C[C@H]12 [IMIPENEM ANHYDROUS]  6.3 µg/mL (≈ 21 µM)
2. C[C@@H](O)[C@H]1C(=O)N2C(C(=O)O)=C(S[C@@H]3CN[C@H](C(=O)N(C)C)C3)[C@H](C)[C@H]12 [MEROPENEM]  1.6 µg/mL (≈ 4.17 µM)

Tested on: Pseudomonas aeruginosa
Assay: Antimicrobial activity against wild-type Pseudomonas aeruginosa GP4 after 18 hrs by agar dilution method
Type: functional
Details: GP4, 18 h
Outline: as §1

In order of falling MIC:
1. C[C@@H](O)[C@H]1C(=O)N2C(C(=O)O)=C(SCCNC=N)C[C@H]12 [IMIPENEM ANHYDROUS]  0.8 µg/mL (≈ 2.67 µM)
2. C[C@@H](O)[C@H]1C(=O)N2C(C(=O)O)=C(S[C@@H]3CN[C@H](C(=O)N(C)C)C3)[C@H](C)[C@H]12 [MEROPENEM]  0.2 µg/mL (≈ 0.522 µM)

Tested on: Pseudomonas aeruginosa
Assay: Antimicrobial activity against Pseudomonas aeruginosa PAO1 KTL harboring oprD gene after 18 hrs by agar dilution method
Type: functional
Details: not given
Outline: (§2)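 Carbapenem-resistant mutants were isolated on carbapenem-containing AB3 agar after 10^6-fold dilution and broth culture, with or without ciprofloxacin or ofloxacin. Randomly picked colonies were checked for MIC by agar dilution following CLSI guidelines, with 18 h incubation at 37°C. PAO1KTL and PAO1KTS came from meropenem selection without fluoroquinolone.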

In order of rising MIC:
1. C[C@@H](O)[C@H]1C(=O)N2C(C(=O)O)=C(S[C@@H]3CN[C@H](C(=O)N(C)C)C3)[C@H](C)[C@H]12 [MEROPENEM]  1.6 µg/mL (≈ 4.17 µM)
2. C[C@@H](O)[C@H]1C(=O)N2C(C(=O)O)=C(SCCNC=N)C[C@H]12 [IMIPENEM ANHYDROUS]  12.5 µg/mL (≈ 41.8 µM)

Tested on: Pseudomonas aeruginosa
Assay: Antimicrobial activity against Pseudomonas aeruginosa GP20KT21 harboring oprD gene after 18 hrs by agar dilution method
Type: functional
Details: GP20KT21, 18 h
Outline: as §2

In order of rising MIC:
1. C[C@@H](O)[C@H]1C(=O)N2C(C(=O)O)=C(S[C@@H]3CN[C@H](C(=O)N(C)C)C3)[C@H](C)[C@H]12 [MEROPENEM]  3.1 µg/mL (≈ 8.08 µM)
2. C[C@@H](O)[C@H]1C(=O)N2C(C(=O)O)=C(SCCNC=N)C[C@H]12 [IMIPENEM ANHYDROUS]  12.5 µg/mL (≈ 41.8 µM)

Tested on: Pseudomonas aeruginosa
Assay: Antimicrobial activity against Pseudomonas aeruginosa PAO1 KTS harboring mexAB-oprM gene after 18 hrs by agar dilution method
Type: functional
Details: not given
Outline: as §2

In order of falling MIC:
1. C[C@@H](O)[C@H]1C(=O)N2C(C(=O)O)=C(S[C@@H]3CN[C@H](C(=O)N(C)C)C3)[C@H](C)[C@H]12 [MEROPENEM]  1.6 µg/mL (≈ 4.17 µM)
2. C[C@@H](O)[C@H]1C(=O)N2C(C(=O)O)=C(SCCNC=N)C[C@H]12 [IMIPENEM ANHYDROUS]  0.8 µg/mL (≈ 2.67 µM)

Tested on: Pseudomonas aeruginosa
Assay: Antimicrobial activity against Pseudomonas aeruginosa GP62KT41 harboring oprD gene after 18 hrs by agar dilution method
Type: functional
Details: GP62KT41, 18 h
Outline: as §2

In order of falling MIC:
1. C[C@@H](O)[C@H]1C(=O)N2C(C(=O)O)=C(SCCNC=N)C[C@H]12 [IMIPENEM ANHYDROUS]  12.5 µg/mL (≈ 41.8 µM)
2. C[C@@H](O)[C@H]1C(=O)N2C(C(=O)O)=C(S[C@@H]3CN[C@H](C(=O)N(C)C)C3)[C@H](C)[C@H]12 [MEROPENEM]  3.1 µg/mL (≈ 8.08 µM)

Tested on: Pseudomonas aeruginosa
Assay: Antimicrobial activity against Pseudomonas aeruginosa GP37KT31 harboring oprD gene after 18 hrs by agar dilution method
Type: functional
Details: GP37KT31, 18 h
Outline: as §2

In order of falling MIC:
1. C[C@@H](O)[C@H]1C(=O)N2C(C(=O)O)=C(SCCNC=N)C[C@H]12 [IMIPENEM ANHYDROUS]  12.5 µg/mL (≈ 41.8 µM)
2. C[C@@H](O)[C@H]1C(=O)N2C(C(=O)O)=C(S[C@@H]3CN[C@H](C(=O)N(C)C)C3)[C@H](C)[C@H]12 [MEROPENEM]  3.1 µg/mL (≈ 8.08 µM)
